Laboratory results from ChEMBL document CHEMBL4368911, “Metal-Binding Pharmacophore Library Yields the Discovery of a Glyoxalase 1 Inhibitor” (J Med Chem, 2019).
Calls of active or inactive are those of the source. The calls are words filed in the database; no cut-off is given here.

Legend:
Lactoylglutathione lyase [1] = target: T1, Lactoylglutathione lyase (Homo sapiens, UniProt Q04760); test: Inhibition of human GLO1
Target sequence in this assay (Q04760 whole entry, the tested form may be a part): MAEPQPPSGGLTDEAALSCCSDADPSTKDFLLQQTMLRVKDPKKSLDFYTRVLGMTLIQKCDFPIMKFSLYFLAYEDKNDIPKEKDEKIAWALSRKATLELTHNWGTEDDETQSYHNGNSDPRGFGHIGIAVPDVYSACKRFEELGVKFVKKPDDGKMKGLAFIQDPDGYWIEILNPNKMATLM

Lactoylglutathione lyase [2] = target: T1, Lactoylglutathione lyase; test: Inhibition recombinant human N-terminal 6His-tagged GLO1 (2 to 184 residues) expressed in Escherichia coli using MG as substrate preincubated for 15 to 20 mins followed by substrate addition and measured every 1 min for 8 mins
In short: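 Recombinant human GLO1, 40 ng per well, preincubated 15–20 min with inhibitor in 100 mM sodium phosphate pH 7.0. Substrate was GSH + MG hemithioacetal, premixed 20 min at room temperature; DMSO ≤5% final. Absorbance at 240 nm read every 1 min for 8 min. Rates compared with no-inhibitor controls after background subtraction. Chugai-1 as reference.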
Target sequence in this assay (Q04760 whole entry, the tested form may be a part): as above

[3] = Toxicity in FVB/NJ mouse at =>50 mg/kg, ip; assay type: organism-based; details: in vivo
In short: (§1)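 Toxicity in mice judged by observation after i.p. dosing.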

[4] = Drug uptake in FVB/NJ mouse brain at 12.5 mg/kg, ip measured after 60 mins post dose by LC-MS/MS analysis; assay type: ADME, organism-based; details: read-out: Drug uptake
In short: (§2)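 Single i.p. dose, then brain sampled at 30, 60, 120 or 240 min, n = 3 per time point. Mice anesthetized with isoflurane and perfused with PBS through the left ventricle. Brains minced, extracted with acetonitrile, bead-homogenized, centrifuged and filtered. LC-MS/MS against an 11-point calibration (5–5000 ng/mL) spiked into blank brain. Median reported as ng/mg wet brain.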

[5] = Drug uptake in FVB/NJ mouse brain at 25 mg/kg, ip measured after 120 mins post dose by LC-MS/MS analysis; assay type: ADME, organism-based; details: read-out: Drug uptake; in short: as §2
[6] = Drug uptake in FVB/NJ mouse brain at 25 mg/kg, ip measured after 240 mins post dose by LC-MS/MS analysis; assay type: ADME, organism-based; details: read-out: Drug uptake; in short: as §2
[7] = Drug uptake in FVB/NJ mouse brain at 25 mg/kg, ip measured after 60 mins post dose by LC-MS/MS analysis; assay type: ADME, organism-based; details: read-out: Drug uptake; in short: as §2
Mus musculus [8] = test: In-vivo inhibition of GLO1 in FVB/NJ mouse assessed as increase in methylglyoxal accumulation at 12.5 mg/kg, ip measured at 30 mins post dose by LC-MS/MS analysis relative to control; assay type: functional
In short: (§3)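 Brain MG measured 30–240 min after i.p. dosing and compared with vehicle-treated mice. Brains taken after PBS perfusion under isoflurane, then acetonitrile extraction, homogenization, centrifugation and filtration. LC-MS/MS quantified against an 11-point calibration (5–5000 ng/mL) in blank brain matrix. Expressed per mg brain tissue.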

Mus musculus [9] = test: Antidepressant-like activity in FVB/NJ mouse assessed as reduction in immobility at 12.5 mg/kg, ip measured after 120 mins by forced swim test; assay type: functional, organism-based
In short: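 Mice 108–148 days old, 12 h light–dark cycle, tested in the light phase. Each mouse got vehicle (8% DMSO, 18% Tween, […]) on one day and drug on the other, i.p., counterbalanced, about 3 weeks apart. FST run 2 h post-injection: 6 min in a bucket filled 48 cm with 23–25 water. Immobility time analysed by ANOVA with sex and test order as factors.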

[10] = Drug uptake in FVB/NJ mouse brain at 12.5 mg/kg, ip measured after 240 mins post dose by LC-MS/MS analysis; assay type: ADME, organism-based; details: read-out: Drug uptake; in short: as §2
[11] = Toxicity in FVB/NJ mouse up to 100 mg/kg, ip; assay type: organism-based; details: in vivo; in short: as §1
[12] = Drug uptake in FVB/NJ mouse brain at 12.5 mg/kg, ip measured after 30 mins post dose by LC-MS/MS analysis; assay type: ADME, organism-based; details: read-out: Drug uptake; in short: as §2
[13] = Drug uptake in FVB/NJ mouse brain at 12.5 mg/kg, ip measured after 120 mins post dose by LC-MS/MS analysis; assay type: ADME, organism-based; details: read-out: Drug uptake; in short: as §2
Mus musculus [14] = test: In-vivo inhibition of GLO1 in FVB/NJ mouse assessed as increase in methylglyoxal accumulation at 12.5 mg/kg, ip measured at 240 mins post dose by LC-MS/MS analysis relative to control; assay type: functional; details: in the assay text read “25 mg/kg” for “12.5 mg/kg”; in short: as §3
[15] = Drug uptake in FVB/NJ mouse brain at 25 mg/kg, ip measured after 30 mins post dose by LC-MS/MS analysis; assay type: ADME, organism-based; details: read-out: Drug uptake; in short: as §2
Lactoylglutathione lyase [16] = target: T1, Lactoylglutathione lyase; test: Inhibition recombinant human N-terminal 6His-tagged GLO1 (2 to 184 residues) expressed in Escherichia coli at 50 uM using MG as substrate preincubated for 15 to 20 mins followed by substrate addition and measured every 1 min for 8 mins
Target sequence in this assay (Q04760 2-184 limits assumed): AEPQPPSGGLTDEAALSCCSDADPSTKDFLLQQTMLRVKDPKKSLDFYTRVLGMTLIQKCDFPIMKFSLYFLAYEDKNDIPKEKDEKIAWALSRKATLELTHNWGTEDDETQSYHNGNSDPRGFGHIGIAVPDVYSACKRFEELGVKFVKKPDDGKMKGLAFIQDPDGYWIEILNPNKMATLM

Compound `COC(=O)c1c(C)cc(Oc2cc(C)cc(O)c2O)cc1O` has a Ki (Lactoylglutathione lyase [1]) of 0.23 µM.
For `CS(=O)(=O)Nc1ccc(N2CCOCC2)c2cccnc12`, the IC50 (Lactoylglutathione lyase [2]) was greater than 100 µM.
With `O=S(=O)(Nc1ccc(-c2ccc(Cl)cc2)c2cccnc12)c1ccccn1` the Activity [3] was “Toxic” and the IC50 (Lactoylglutathione lyase [2]) was 0.48 µM.
For `O=S(=O)(Nc1cccc2cccnc12)C1CCCCC1`, the IC50 (Lactoylglutathione lyase [2]) was greater than 20 µM.
Work on `O=S(=O)(Nc1ccc(CCc2ccc(F)cc2)c2cccnc12)c1ccccn1` yielded an IC50 (Lactoylglutathione lyase [2]) of 0.79 µM.
`O=S(=O)(CCc1ccccc1)Nc1cccc2cccnc12` showed an IC50 (Lactoylglutathione lyase [2]) of 8.7 µM.
Work on `O=S(=O)(Nc1cccc2cccnc12)c1ccc(F)c(F)c1` yielded an IC50 (Lactoylglutathione lyase [2]) of 5.7 µM.
With `O=S(=O)(Nc1cccc2cccnc12)c1ccc(F)cc1` the IC50 (Lactoylglutathione lyase [2]) was 7.5 µM.
With `CS(=O)(=O)Nc1cccc2ncccc12` the IC50 (Lactoylglutathione lyase [2]) was greater than 200 µM.
In the case of `COc1cccc(-c2ccc(NS(=O)(=O)c3ccccn3)c3ncccc23)c1`, the IC50 (Lactoylglutathione lyase [2]) is reported as 1.04 µM.
`CS(=O)(=O)Nc1ccc(-c2ccc3c(c2)OCO3)c2cccnc12` gave an IC50 (Lactoylglutathione lyase [2]) of 11.2 µM.
In the case of `O=S(=O)(Nc1ccc(-c2ccccc2)c2cccnc12)c1ccccn1`, the IC50 (Lactoylglutathione lyase [2]) is reported as 0.5 µM.
With `CS(=O)(=O)Nc1ccc(-c2ccccc2)c2cccnc12` the IC50 (Lactoylglutathione lyase [2]) was 11.5 µM.
Work on `N#Cc1ccccc1S(=O)(=O)Nc1cccc2cccnc12` yielded an IC50 (Lactoylglutathione lyase [2]) greater than 20 µM.
`COc1ccccc1S(=O)(=O)Nc1cccc2cccnc12` gave an IC50 (Lactoylglutathione lyase [2]) greater than 20 µM.
In the case of `CCCCS(=O)(=O)Nc1cccc2cccnc12`, the IC50 (Lactoylglutathione lyase [2]) is reported as greater than 20 µM.
`O=S(=O)(Nc1ccc(-c2ccc(Cl)c(Cl)c2)c2cccnc12)c1ccccn1` gave an IC50 (Lactoylglutathione lyase [2]) of 0.54 µM.
Compound `CSc1nc2ccc(S(=O)(=O)Nc3cccc4cccnc34)cc2s1` has an IC50 (Lactoylglutathione lyase [2]) of 3.9 µM.
With `COc1ccc(-c2ccc(NS(=O)(=O)c3ccccn3)c3ncccc23)cc1Cl` the IC50 (Lactoylglutathione lyase [2]) was 0.59 µM.
Work on `O=S(=O)(Nc1cccc2cccnc12)c1cccs1` yielded an IC50 (Lactoylglutathione lyase [2]) of 4.9 µM.
For `O=S(=O)(Nc1cccc2cccnc12)c1ccccc1`, the IC50 (Lactoylglutathione lyase [2]) was 8.5 µM.
Compound `O=S(=O)(Nc1cccc2cccnc12)c1cccnc1` has an IC50 (Lactoylglutathione lyase [2]) of 11.2 µM.
In the case of `Cn1cnc(S(=O)(=O)Nc2cccc3cccnc23)c1`, the IC50 (Lactoylglutathione lyase [2]) is reported as 5.5 µM.
With `O=S(=O)(Nc1cccc2cccnc12)c1ccc2ccccc2c1` the IC50 (Lactoylglutathione lyase [2]) was 3.6 µM.
`COc1cc(OC)cc(-c2ccc(NS(=O)(=O)c3ccccn3)c3ncccc23)c1` gave an IC50 (Lactoylglutathione lyase [2]) of 1.19 µM.
With `O=S(=O)(Nc1cccc2cccnc12)c1ccc2ncsc2c1` the IC50 (Lactoylglutathione lyase [2]) was 3.9 µM.
For `O=S(=O)(Nc1cc(CCc2ccccc2)cc2cccnc12)c1ccccn1`, the IC50 (Lactoylglutathione lyase [2]) was 1.21 µM.
`Cn1cc(S(=O)(=O)Nc2cccc3cccnc23)cn1` gave an IC50 (Lactoylglutathione lyase [2]) greater than 20 µM.
`CC(C)(C)c1ccc(S(=O)(=O)Nc2cccc3cccnc23)cc1` gave an IC50 (Lactoylglutathione lyase [2]) of 4.2 µM.
`N#Cc1cccc(S(=O)(=O)Nc2cccc3cccnc23)c1` showed an IC50 (Lactoylglutathione lyase [2]) of 7.3 µM.
In the case of `O=S(=O)(CCCc1ccccc1)Nc1cccc2cccnc12`, the IC50 (Lactoylglutathione lyase [2]) is reported as 4.6 µM.
In the case of `CC(C)S(=O)(=O)Nc1cccc2cccnc12`, the IC50 (Lactoylglutathione lyase [2]) is reported as greater than 20 µM.
In the case of `Cc1ccc2cccc(NS(C)(=O)=O)c2n1`, the IC50 (Lactoylglutathione lyase [2]) is reported as 43 µM.
With `COc1cccc(S(=O)(=O)Nc2cccc3cccnc23)c1` the IC50 (Lactoylglutathione lyase [2]) was 6.9 µM.
`CS(=O)(=O)Nc1ccc(-c2ccco2)c2cccnc12` gave an IC50 (Lactoylglutathione lyase [2]) of 11.9 µM.
In the case of `COc1cc(CCc2cc(NS(=O)(=O)c3ccccn3)c3ncccc3c2)cc(OC)c1`, the concentration at 1 h [4] is reported as 14400 ng/g, the concentration at 2 h [5] is reported as 18900 ng/g and the concentration at 4 h [6] is reported as 8300 ng/g. The concentration at 1 h [7] was 6700 ng/g, the IC50 (Lactoylglutathione lyase [2]) was 0.46 to 0.463 µM and the “fold change (FC)” value (Mus musculus [8]) was 11. The Activity (Mus musculus [9]) was “Active”, the concentration at 4 h [10] was 2200 ng/g and the Activity [11] was “Non-Toxic”. For the same compound, the concentration at 0.5 h [12] was 2100 ng/g, the concentration at 2 h [13] was 6000 ng/g and the “fold change (FC)” value (Mus musculus [14]) was 13. The concentration at 0.5 h [15] was 400 ng/g.
Compound `CNS(=O)(=O)c1cccc2cccnc12` has an IC50 (Lactoylglutathione lyase [2]) greater than 200 µM.
`COc1ccc(-c2ccc(NS(=O)(=O)c3ccccn3)c3ncccc23)cc1` gave an IC50 (Lactoylglutathione lyase [2]) of 0.64 µM.
Compound `CS(=O)(=O)Nc1ccc(N2CCCCC2)c2cccnc12` has an IC50 (Lactoylglutathione lyase [2]) greater than 100 µM.
For `O=S(=O)(Nc1ccc(-c2ccc(F)cc2)c2cccnc12)c1ccccn1`, the IC50 (Lactoylglutathione lyase [2]) was 0.72 µM.
Work on `COc1ccc(S(=O)(=O)Nc2cccc3cccnc23)cc1` yielded an IC50 (Lactoylglutathione lyase [2]) of 7 µM.
Work on `CS(=O)(=O)Oc1cccc2cccnc12` yielded an IC50 (Lactoylglutathione lyase [2]) greater than 200 µM.
`CS(=O)(=O)Nc1ccc(-c2cncnc2)c2cccnc12` gave an IC50 (Lactoylglutathione lyase [2]) greater than 20 µM.
Compound `CS(=O)(=O)Nc1ccc(-c2ccc(Cl)cc2)c2cccnc12` has an IC50 (Lactoylglutathione lyase [2]) of 6.2 µM.
Compound `N#Cc1ccc(S(=O)(=O)Nc2cccc3cccnc23)cc1` has an IC50 (Lactoylglutathione lyase [2]) of 6.6 µM.
`O=S(=O)(Nc1cc(CCc2ccc(F)cc2)cc2cccnc12)c1ccccn1` gave an IC50 (Lactoylglutathione lyase [2]) of 1.32 µM.
For `CS(=O)(=O)Nc1ccc(-c2cccs2)c2cccnc12`, the IC50 (Lactoylglutathione lyase [2]) was 15.4 µM.
With `O=S(=O)(Nc1ccc(CCc2ccccc2)c2cccnc12)c1ccccn1` the IC50 (Lactoylglutathione lyase [2]) was 0.79 µM.
Work on `CS(=O)(=O)Nc1cccc2ccncc12` yielded an IC50 (Lactoylglutathione lyase [2]) greater than 200 µM.
`Cc1ccc2cccc(NS(=O)(=O)c3ccccc3)c2n1` showed an IC50 (Lactoylglutathione lyase [2]) of 14.5 µM.
`CC(=O)Nc1cccc2cccnc12` gave an IC50 (Lactoylglutathione lyase [2]) greater than 200 µM.
Work on `CS(=O)(=O)Nc1ccc(-c2ccc(F)c(F)c2)c2cccnc12` yielded an IC50 (Lactoylglutathione lyase [2]) of 13.9 µM.
Compound `O=S(=O)(Cc1ccccc1)Nc1cccc2cccnc12` has an IC50 (Lactoylglutathione lyase [2]) of 7.6 µM.
With `CS(=O)(=O)Nc1cccc2cccnc12` the IC50 (Lactoylglutathione lyase [2]) was 18.5 µM and the inhibition (Lactoylglutathione lyase [16]) was greater than 50%.
`CS(=O)(=O)Nc1ccc(-c2ccncc2)c2cccnc12` gave an IC50 (Lactoylglutathione lyase [2]) greater than 20 µM.
`O=S(=O)(Nc1cccc2cccnc12)c1ccccn1` showed an IC50 (Lactoylglutathione lyase [2]) of 1.3 µM.
In the case of `O=S(=O)(Nc1cccc2cccnc12)c1ccc2c(c1)OCO2`, the IC50 (Lactoylglutathione lyase [2]) is reported as 6.1 µM.
Work on `O=C1Cc2cc(S(=O)(=O)Nc3cccc4cccnc34)ccc2N1` yielded an IC50 (Lactoylglutathione lyase [2]) of 6.6 µM.
In the case of `O=S(=O)(Nc1ccc(-c2cccc(Cl)c2)c2cccnc12)c1ccccn1`, the IC50 (Lactoylglutathione lyase [2]) is reported as 0.37 µM.
With `O=S(=O)(Nc1cccc2cccnc12)C1CC1` the IC50 (Lactoylglutathione lyase [2]) was greater than 20 µM.
